Test [1] concerns Pancreatic islet cell carcinoma. Kind of test: Additive antitumor activity in pancreatic islet cell carcinoma in RIP-Tag2 mouse assessed as reduction in proliferation by measuring reduction in phospho-histone H3 level at 100 mg/kg, po bid administered via gavage for 4 days in presence of OSI-930 by immunohistochemistry analysis. It is filed as functional, organism-based. As to conditions: time 4.0 day.

The test system is the same in test [2]. The experiment in a line: Antitumor activity against pancreatic islet cell carcinoma in RIP-Tag2 mouse assessed as reduction in VEGF production by measuring reduction in fluorescence in entire tumor at 75 mg/kg, po bid administered via gavage and measured after 7 days by immunohistochemical staining based confocal microscopic analysis relative to control. It is filed as functional. The arrangement: scale not given: the % may be the effect or the level left. As to conditions: time 7 day. In outline: (§1)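 Treatment began in RIP-Tag2 mice at 9–10 weeks: 75 mg/kg gavage BID for 1, 4 or 7 days, or 20 mg/kg ip QD for 7 days; vehicle Labrifil or water. Tissue fixed by vascular perfusion and 60–80 µm sections stained for VEGF with CD31. VEGF fluorescence intensity measured over whole tumor, tumor cells, or tumor vessels. 3–8 mice/group; ANOVA, Fisher PLSD.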

Test [3] has as its target Serine/threonine-protein kinase mTOR (Homo sapiens, UniProt P42345). Kind of test: Inhibition of mTOR (unknown origin) assessed as reduction in 4E-BP1 phosphorylation by cell based assay.
The test system of test [4] is Pancreatic islet cell carcinoma. Kind of test: Antitumor activity against pancreatic islet cell carcinoma in RIP-Tag2 mouse assessed as reduction in VEGF production by measuring reduction in tumor cell associated fluorescence intensity at 75 mg/kg, po bid administered via gavage and measured after 7 days by immunohistochemical staining based confocal microscopic analysis relative to control. It is filed as functional. The arrangement: scale not given: the % may be the effect or the level left. The following applies: time 7 day. In outline:
as §1

A further test deals with mTORC2 (Homo sapiens, UniProt P42345). Kind of test: Competitive inhibition of mTORC2 immunoprecipitated from human HeLa cells using His-tagged 4E-BP1 as substrate incubated for 30 mins in presence of ATP by chemiluminescence based ELISA. In outline:
(§2)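 Native mTORC1 or mTORC2 complex immunoprecipitated from HeLa lysates; kinase reaction run at 1 mM ATP.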
On the technique in general: ELISA stands for enzyme-linked immunosorbent assay.

Test [5] deals with Pancreatic islet cell carcinoma. Kind of test: Antitumor activity against pancreatic islet cell carcinoma in RIP-Tag2 mouse assessed as reduction in VEGF production by measuring reduction in fluorescence in entire tumor at 75 mg/kg, po bid administered via gavage and measured after 1 day by immunohistochemical staining based confocal microscopic analysis relative to control. Further details: scale not given: the % may be the effect or the level left. It is filed as functional. The gist of the method:
as §1

Test [6] deals with Mus musculus. Kind of test: In vivo inhibition of AKT phosphorylation in RIP-Tag2 mouse with pancreatic islet cell carcinoma 75 mg/kg, po bid administered via gavage and measured after 7 days by immunohistochemistry. It is filed as functional, organism-based. As to conditions: time 7.0 day. The gist of the method:
(§3)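 RIP-Tag2 mice aged 9–10 weeks dosed 75 mg/kg BID by gavage for 7 days, vehicle Labrifil or water; perfusion fixation, 60–80 µm tumor sections immunostained for phospho-4E-BP1, phospho-Akt or phospho-S6K with CD31; fluorescence/confocal imaging; 3–8 mice per group.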

The target of another test is mTORC1 (Homo sapiens, UniProt P42345). Kind of test: Competitive inhibition of mTORC1 immunoprecipitated from human HeLa cells using His-tagged 4E-BP1 as substrate incubated for 30 mins in presence of ATP by chemiluminescence based ELISA. The gist of the method: as §2
Test [7] addresses Phosphatidylinositol 4,5-bisphosphate 3-kinase catalytic subunit gamma isoform (Homo sapiens, UniProt P48736). Kind of test: Inhibition of PI3Kgamma (unknown origin) at 3 uM by Ambit Kinomescan assay relative to control.
In another test the test system is OVCAR-3. The experiment in a line: Inhibition of S6K phosphorylation at 235/236 residues in serum deprived/insulin stimulated human OVCAR-3 cells harboring PTEN and wild type PI3K at 0.001 to 10 uM preincubated for 2 hrs followed by insulin stimulation and measured immediately by Western blot analysis. It is filed as cell-based. As to conditions: dose 0.001-10 µM. A general note: In western blotting, separated proteins are transferred to a membrane and probed.

The next test concerns GEO. The experiment in a line: Antitumor activity against human GEO cells xenografted in nu/nu CD-1 mouse assessed as slower tumor growth at 75 mg/kg administered twice a day for 14 days and measured twice weekly. It is filed as functional, organism-based. The following applies: time 14.0 day.
For test [8], the target named is Proline-rich AKT1 substrate 1 (Homo sapiens) (UniProt Q96B36). The experiment in a line: Inhibition of PRAS40 phosphorylation at Ser 246 residue in serum deprived/insulin stimulated human OVCAR-3 cells harboring PTEN and wild type PI3K preincubated for 2 hrs followed by insulin stimulation and measured immediately by Western blot analysis. It is filed as cell-based. The following applies: dose 0.001-10 µM.

The subject of test [9] is Pancreatic islet cell carcinoma. Kind of test: Antitumor activity against pancreatic islet cell carcinoma in RIP-Tag2 mouse assessed as reduction in VEGF-A expression at 75 mg/kg, po bid administered via gavage and measured after 1 to 7 days by immunoprecipitation based densitometric analysis relative to control. It is filed as functional. The following applies: time 1-7 day. The arrangement: scale not given: the % may be the effect or the level left. The gist of the method:
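VEGF in tumor lysates from treated RIP-Tag2 mice (9–10 weeks old at start; 75 mg/kg gavage BID or 20 mg/kg ip QD) measured with mouse angiogenesis antibody arrays, read as pixel density. 3–8 mice/group, SEM; ANOVA with Fisher PLSD.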

Test [10] shares this test system. Kind of test: Antitumor activity against pancreatic islet cell carcinoma in RIP-Tag2 mouse assessed as reduction in cell proliferation at 75 mg/kg, po bid administered via gavage and measured after 7 days by immunohistochemistry analysis. It is filed as functional, organism-based. The following applies: time 7.0 day. The gist of the method: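 RIP-Tag2 mice aged 9–10 weeks dosed by gavage BID for 7 days; vehicle Labrifil or water. Mice fixed by vascular perfusion, tumors cut into 60–80 µm sections. Proliferating cells stained for phospho-histone H3 and apoptotic cells for activated caspase-3. Sections imaged by fluorescence/confocal microscopy. Body weight checked daily, fluids given if loss exceeded 10%. 3–8 mice per group, SEM, ANOVA with Fisher PLSD.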

Test [11] has the same test system. Kind of test: Antivascular activity against pancreatic islet cell carcinoma in RIP-Tag2 mouse assessed as reduction in vascular sprouts at 75 mg/kg, po bid administered via gavage and measured after 7 days by immunohistochemical staining based fluorescence microscopic analysis relative to control. It is filed as functional. Further details: scale not given: the % may be the effect or the level left. The following applies: time 7 day. In outline:
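For 7 days, RIP-Tag2 mice, 9–10 weeks old, received 75 mg/kg gavage BID, 200 mg/kg gavage QD, or 20 mg/kg ip QD. Perfusion-fixed tumors cut at 60–80 µm and stained for CD31 and type IV collagen basement membrane. Vessel area density from fluorescence images with threshold 30–50; sprouts and empty basement membrane sleeves examined by confocal microscopy. 3–8 mice/group; ANOVA, Fisher PLSD.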

Test [12] deals with Mus musculus. Kind of test: In vivo inhibition of S6K phosphorylation in RIP-Tag2 mouse with pancreatic islet cell carcinoma 75 mg/kg, po bid administered via gavage and measured after 7 days by immunohistochemistry. It is filed as functional, organism-based. As to conditions: time 7.0 day. The gist of the method:
as §3

The test system of test [13] is Pancreatic islet cell carcinoma. The experiment in a line: Antivascular activity in pancreatic islet cell carcinoma in RIP-Tag2 mouse assessed as suppression of tumor regrowth by measuring reduction in vessel density at 75 mg/kg, po bid administered via gavage pretreated with OSI-930 for 7 days at 200 mg/kg, po followed by compound administration and measured after 4 days (reference value: 18%). It is filed as functional. Further details: scale not given: the % may be the effect or the level left. The following applies: time 4 day. In outline:
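10-week-old RIP-Tag2 mice given OSI-930 200 mg/kg QD by gavage for 7 days, then 75 mg/kg BID by gavage for 4 days. Mice fixed by vascular perfusion; 60–80 µm tumor sections immunostained for endothelial cells; vessel area density from fluorescence images at threshold 30–50. 3–8 mice per group; ANOVA with Fisher PLSD.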

The test system is the same in test [14]. Kind of test: Antitumor activity against pancreatic islet cell carcinoma in RIP-Tag2 mouse assessed as reduction in VEGF production by measuring reduction in fluorescence in entire tumor at 75 mg/kg, po bid administered via gavage and measured after 4 days by immunohistochemical staining based confocal microscopic analysis relative to control. It is filed as functional. The following applies: time 4 day. The arrangement: scale not given: the % may be the effect or the level left. In outline:
as §1

Test [15] is described as follows: Inhibition of MAPK (unknown origin) signaling axis assessed as reduction in phosphorylated ERK1/2 level by cell based assay. As to conditions: Homo sapiens.

Each structure is given as a SMILES string. The source made the active and inactive calls.

Phosphatidylinositol 4,5-bisphosphate 3-kinase catalytic subunit gamma isoform, sequence (P48736 whole entry, looked up, canonical isoform): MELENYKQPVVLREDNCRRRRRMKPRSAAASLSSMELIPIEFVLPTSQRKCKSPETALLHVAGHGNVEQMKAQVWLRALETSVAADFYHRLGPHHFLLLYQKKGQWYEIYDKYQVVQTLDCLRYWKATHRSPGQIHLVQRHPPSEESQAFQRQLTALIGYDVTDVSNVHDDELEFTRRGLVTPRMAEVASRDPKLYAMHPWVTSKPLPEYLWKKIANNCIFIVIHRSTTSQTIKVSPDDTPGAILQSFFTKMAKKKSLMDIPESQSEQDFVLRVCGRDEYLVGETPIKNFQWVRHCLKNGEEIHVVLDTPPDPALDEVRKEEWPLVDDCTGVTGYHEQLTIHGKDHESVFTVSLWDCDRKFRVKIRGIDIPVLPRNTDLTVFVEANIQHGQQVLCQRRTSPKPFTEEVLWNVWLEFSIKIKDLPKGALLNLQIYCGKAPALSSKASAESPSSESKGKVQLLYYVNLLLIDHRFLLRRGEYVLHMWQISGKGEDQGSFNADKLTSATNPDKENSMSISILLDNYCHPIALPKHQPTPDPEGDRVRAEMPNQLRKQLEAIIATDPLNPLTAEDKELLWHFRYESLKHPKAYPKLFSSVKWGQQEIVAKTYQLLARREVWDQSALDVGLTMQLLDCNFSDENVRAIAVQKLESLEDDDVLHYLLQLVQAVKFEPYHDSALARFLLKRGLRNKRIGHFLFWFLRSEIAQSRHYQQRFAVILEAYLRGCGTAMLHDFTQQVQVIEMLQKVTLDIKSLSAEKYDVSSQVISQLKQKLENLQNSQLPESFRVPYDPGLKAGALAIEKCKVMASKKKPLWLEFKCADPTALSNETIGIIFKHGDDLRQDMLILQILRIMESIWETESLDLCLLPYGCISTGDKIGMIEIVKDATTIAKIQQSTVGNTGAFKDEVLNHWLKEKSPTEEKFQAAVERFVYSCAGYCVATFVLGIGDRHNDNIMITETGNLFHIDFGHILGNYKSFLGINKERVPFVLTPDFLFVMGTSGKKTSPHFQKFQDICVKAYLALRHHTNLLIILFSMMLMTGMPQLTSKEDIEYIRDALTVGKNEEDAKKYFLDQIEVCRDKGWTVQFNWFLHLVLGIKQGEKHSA

In the case of `Nc1nccn2c1c(-c1cc3cccc(Cl)c3[nH]1)nc2[C@H]1CC[C@H](C(=O)O)CC1`, the outcome (in [1]; in the test on GEO; in [10]) was Active. Moreover, the Activity in test [2] is 45%; in [4], 65%; in [5], 12%; in [9] it was 72%; in test [11], 54%; in [13] it was 40%. Further, in test [14], the Activity was 48%. Also, the IC50 (usually the point on the concentration scale where inhibition reaches its midpoint) in test [3] was 1.1 µM; on mTORC2 it was 0.007 µM; on mTORC1, 0.029 µM; in [15], > 40 µM. In addition, the inhibition entry with Mus musculus [6], with OVCAR-3 and in the test on Mus musculus [12] was “Active” throughout. Further, the inhibition (usually the percentage by which the read-out fell short of the control) is > 90% in test [7] and “Dose-Dependent Effect” in test [8].

For the origin of these results see ChEMBL document CHEMBL5653605, “Reduced VEGF production, angiogenesis, and vascular regrowth contribute to the antitumor properties of dual mTORC1/mTORC2 inhibitors” (Cancer Res, 2011).
